As usually defined, the CLint scaled is a measure of how fast metabolising enzymes remove a compound, apart from limits set by blood flow. A high value points to faster metabolism. By fraction unbound is commonly meant the share of the substance not bound to proteins or other matrix. Broadly, the IC50 is the concentration at which inhibition is half-maximal. The term solubility denotes how much of the substance goes into solution per volume. For orientation: Papp A→B means how fast a substance crosses the layer from the apical side. Usually half-life stands for the time needed for the level to fall by half in the phase considered. Low values mean rapid decline, high ones slow decline. As usually defined, the solubility (thermodynamic) is the concentration in solution at equilibrium with solid.

Data set [1] is described as follows: in vitro. Conditions: dog, liver microsomes. A general note: Liver microsomes are a subcellular fraction often used to study metabolism.
A short description of data set [2]: in vitro. Conditions: rat, liver microsomes.
The nature of data set [3]: Plasma protein binding in mouse at 5 uM measured after 4 hrs by LC-MS/MS analysis.
Data set [4] in a line: Inhibition of embelin-induced migration of rat neutrophils preincubated for 30 mins followed by embelin addition and measured after 1 hr by celltiter-glo assay. Conditions: Neutrophil. On the technique in general: Cellular ATP, detected with luciferase, serves as a proxy for viable cell number.
The nature of data set [5]: physchem. The settings on record: aqueous solution with 2% DMSO, pH 3.
Data set [6] is described as follows: Apparent permeability from apical to basolateral in human Caco2 cells at 10 uM measured after 60 mins by lucifer yellow dye based LC-MS/MS analysis. Conditions: Caco-2. (Caco-2 cells form a polarised layer with tight junctions and transporters.)
Data set [7] is described as follows: in vitro. The settings on record: rat, cryopreserved hepatocytes.
Data set [8] concerns the target Cytochrome P450 2D6 (Homo sapiens) (UniProt P10635).
The nature of data set [9]: in vitro. The settings on record: mouse, cryopreserved hepatocytes.
Data set [10] can be described thus: in vitro. The settings on record: human, cryopreserved hepatocytes.
Data set [11] can be described thus: in vitro. The settings on record: dog, cryopreserved hepatocytes.
Data set [12] deals with T1, Cytochrome P450 3A4 (Homo sapiens, UniProt P08684). The data set can be described thus: Inhibition of human CYP3A4 in human liver microsomes using testosterone as substrate and in presence of co-factor preincubated for 20 mins followed by substrate addition by LC-MS/MS analysis.
Data set [13] in a line: in vitro. Conditions: human, cryopreserved hepatocytes. This is another data set of the same source.
Data set [14] can be described thus: physchem. Conditions: aqueous solution with 2% DMSO, pH 7.4.
Data set [15] is described as follows: Plasma protein binding in human at 5 uM measured after 4 hrs by LC-MS/MS analysis.
The nature of data set [16]: in vitro. The settings on record: rat, cryopreserved hepatocytes. This is another data set of the same source.
The target in data set [17] is Cytochrome P450 2C9 (Homo sapiens) (UniProt P11712).
A short description of data set [18]: Plasma protein binding in rat at 5 uM measured after 4 hrs by LC-MS/MS analysis.
The nature of data set [19]: Plasma protein binding in dog at 5 uM measured after 4 hrs by LC-MS/MS analysis.
A further data set deals with Cytochrome P450 2C19 (Homo sapiens, UniProt P33261). The data set can be described thus: Inhibition of CYP2C19 in human liver microsomes using probe substrate and in presence of co-factor preincubated for 20 mins followed by substrate addition by LC-MS/MS analysis.
The nature of data set [20]: Thermodynamic solubility of compound at pH 7.4. Conditions: buffer.
Data set [21] is described as follows: in vitro. Conditions: mouse, cryopreserved hepatocytes. The source holds these as a separate data set.
Data set [22] can be described thus: in vitro. Conditions: mouse, liver microsomes.
The target of a further data set is T2, Cytochrome P450 1A2 (Homo sapiens, UniProt P05177).
T2 sequence (P05177 whole entry): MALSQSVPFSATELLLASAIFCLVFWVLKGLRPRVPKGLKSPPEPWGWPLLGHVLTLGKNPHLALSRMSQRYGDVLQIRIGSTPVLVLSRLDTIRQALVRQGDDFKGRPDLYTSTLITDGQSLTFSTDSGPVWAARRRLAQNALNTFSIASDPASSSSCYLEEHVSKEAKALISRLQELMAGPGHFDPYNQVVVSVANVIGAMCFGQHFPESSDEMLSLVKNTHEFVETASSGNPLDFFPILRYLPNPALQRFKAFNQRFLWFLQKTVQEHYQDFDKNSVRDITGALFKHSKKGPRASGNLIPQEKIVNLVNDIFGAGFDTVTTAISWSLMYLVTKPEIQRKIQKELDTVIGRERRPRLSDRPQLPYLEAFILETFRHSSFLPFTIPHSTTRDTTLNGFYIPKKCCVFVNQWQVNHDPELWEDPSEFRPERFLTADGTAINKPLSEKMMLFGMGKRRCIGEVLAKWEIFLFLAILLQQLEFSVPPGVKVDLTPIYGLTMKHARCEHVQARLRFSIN
The data set can be described thus: Inhibition of CYP1A2 in human liver microsomes using probe substrate and in presence of co-factor preincubated for 20 mins followed by substrate addition by LC-MS/MS analysis.

A short description of data set [23]: in vitro. Conditions: dog, cryopreserved hepatocytes. This is another data set of the same source.
In another data set the test system is Neutrophil. The data set is described as follows: Inhibition of dog neutrophil cell migration. Conditions: Canis lupus familiaris.
The target of data set [24] is T1, Cytochrome P450 3A4. The data set is described as follows: Inhibition of CYP3A4 in human liver microsomes using midazolam as substrate and in presence of co-factor preincubated for 20 mins followed by substrate addition by LC-MS/MS analysis.
The nature of data set [25]: in vitro. The settings on record: human, liver microsomes.
Data set [26] is described as follows: Inhibition of embelin-induced migration of human neutrophils preincubated for 30 mins followed by embelin addition and measured after 1 hr by ATPlite luminescence assay. The settings on record: Neutrophil.
The nature of data set [27]: Thermodynamic solubility of compound at pH 3. The settings on record: buffer.
Data set [28] addresses 3',5'-cyclic-AMP phosphodiesterase 4A (Homo sapiens, UniProt P27815). The data set is described as follows: Inhibition of recombinant human PDE4A overexpressed in HEK293 cells assessed as reduction in cAMP hydrolysis by HTRF based immunoassay. The settings on record: read-out: IC50. In kind it is cell-based. In outline:
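Human PDE4A from lysate of HEK293 cells overexpressing the enzyme hydrolyses cAMP; remaining cAMP measured by HTRF competitive immunoassay (d2-labelled cAMP vs cryptate anti-cAMP antibody), signal inversely proportional to cAMP; IC50 determined.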

In brackets after ≈: the same amount, converted by molar mass.

Chain of 3',5'-cyclic-AMP phosphodiesterase 4A (P27815 whole entry): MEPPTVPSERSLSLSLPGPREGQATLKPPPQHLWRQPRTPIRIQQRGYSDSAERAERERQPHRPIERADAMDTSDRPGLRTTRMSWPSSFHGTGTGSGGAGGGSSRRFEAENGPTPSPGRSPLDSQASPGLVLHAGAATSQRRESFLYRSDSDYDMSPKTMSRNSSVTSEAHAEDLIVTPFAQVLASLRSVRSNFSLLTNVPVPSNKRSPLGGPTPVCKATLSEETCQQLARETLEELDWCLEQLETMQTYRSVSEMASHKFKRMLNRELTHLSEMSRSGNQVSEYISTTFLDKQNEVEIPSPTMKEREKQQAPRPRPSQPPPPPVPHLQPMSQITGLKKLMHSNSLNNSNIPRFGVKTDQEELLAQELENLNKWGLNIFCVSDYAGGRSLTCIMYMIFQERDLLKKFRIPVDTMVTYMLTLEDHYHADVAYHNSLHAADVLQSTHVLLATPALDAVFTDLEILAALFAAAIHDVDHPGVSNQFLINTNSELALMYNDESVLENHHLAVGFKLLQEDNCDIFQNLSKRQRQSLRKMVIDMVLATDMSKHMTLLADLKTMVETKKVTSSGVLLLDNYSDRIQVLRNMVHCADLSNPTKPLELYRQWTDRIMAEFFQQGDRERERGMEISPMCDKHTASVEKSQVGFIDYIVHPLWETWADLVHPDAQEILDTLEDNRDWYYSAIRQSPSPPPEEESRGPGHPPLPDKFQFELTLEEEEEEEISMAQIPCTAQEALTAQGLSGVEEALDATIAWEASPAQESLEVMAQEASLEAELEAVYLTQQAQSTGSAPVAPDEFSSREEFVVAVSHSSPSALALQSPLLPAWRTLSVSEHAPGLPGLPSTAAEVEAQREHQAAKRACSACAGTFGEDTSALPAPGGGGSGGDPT
T1 sequence (P08684 whole entry): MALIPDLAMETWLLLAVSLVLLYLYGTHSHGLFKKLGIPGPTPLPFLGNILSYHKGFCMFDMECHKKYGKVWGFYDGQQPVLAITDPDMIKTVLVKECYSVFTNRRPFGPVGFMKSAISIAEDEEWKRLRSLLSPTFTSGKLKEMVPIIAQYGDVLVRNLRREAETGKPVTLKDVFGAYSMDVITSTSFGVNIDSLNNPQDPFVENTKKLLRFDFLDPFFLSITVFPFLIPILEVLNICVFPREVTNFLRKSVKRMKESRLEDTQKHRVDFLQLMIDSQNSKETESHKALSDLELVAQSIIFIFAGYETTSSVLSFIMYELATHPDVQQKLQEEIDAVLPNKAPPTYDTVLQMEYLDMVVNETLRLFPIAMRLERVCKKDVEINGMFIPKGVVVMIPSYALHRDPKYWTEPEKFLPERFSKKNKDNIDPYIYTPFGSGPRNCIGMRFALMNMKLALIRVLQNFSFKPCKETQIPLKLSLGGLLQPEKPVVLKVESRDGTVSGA
Chain of Cytochrome P450 2C9 (Homo sapiens) (P11712 whole entry, looked up): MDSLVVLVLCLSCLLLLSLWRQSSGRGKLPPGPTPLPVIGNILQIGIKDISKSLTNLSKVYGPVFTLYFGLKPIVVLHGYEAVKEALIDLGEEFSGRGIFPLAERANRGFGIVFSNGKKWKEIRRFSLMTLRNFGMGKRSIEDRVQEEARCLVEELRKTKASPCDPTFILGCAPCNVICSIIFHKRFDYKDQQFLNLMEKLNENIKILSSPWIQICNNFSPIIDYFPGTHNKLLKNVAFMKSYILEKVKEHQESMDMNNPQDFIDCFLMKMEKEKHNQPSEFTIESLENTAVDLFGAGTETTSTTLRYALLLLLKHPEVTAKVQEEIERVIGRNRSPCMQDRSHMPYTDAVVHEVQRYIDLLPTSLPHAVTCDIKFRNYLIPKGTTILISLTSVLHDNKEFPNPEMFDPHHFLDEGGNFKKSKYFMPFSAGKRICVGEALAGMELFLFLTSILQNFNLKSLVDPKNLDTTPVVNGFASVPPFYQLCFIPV
Chain of Cytochrome P450 2D6 (Homo sapiens) (P10635 whole entry, looked up): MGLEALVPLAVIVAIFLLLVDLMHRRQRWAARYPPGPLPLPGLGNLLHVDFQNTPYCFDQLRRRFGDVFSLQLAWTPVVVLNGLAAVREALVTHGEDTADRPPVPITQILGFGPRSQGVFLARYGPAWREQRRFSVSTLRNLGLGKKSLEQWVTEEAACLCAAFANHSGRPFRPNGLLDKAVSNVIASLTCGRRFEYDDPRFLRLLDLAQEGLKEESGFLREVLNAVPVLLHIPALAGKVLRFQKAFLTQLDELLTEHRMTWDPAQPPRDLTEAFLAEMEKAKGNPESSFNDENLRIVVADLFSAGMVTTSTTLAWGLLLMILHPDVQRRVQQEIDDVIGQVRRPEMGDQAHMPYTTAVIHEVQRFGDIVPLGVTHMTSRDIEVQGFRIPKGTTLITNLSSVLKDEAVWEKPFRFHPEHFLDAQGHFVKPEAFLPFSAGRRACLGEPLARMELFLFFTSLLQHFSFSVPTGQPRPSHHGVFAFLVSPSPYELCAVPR
Chain of Cytochrome P450 2C19 (P33261 whole entry): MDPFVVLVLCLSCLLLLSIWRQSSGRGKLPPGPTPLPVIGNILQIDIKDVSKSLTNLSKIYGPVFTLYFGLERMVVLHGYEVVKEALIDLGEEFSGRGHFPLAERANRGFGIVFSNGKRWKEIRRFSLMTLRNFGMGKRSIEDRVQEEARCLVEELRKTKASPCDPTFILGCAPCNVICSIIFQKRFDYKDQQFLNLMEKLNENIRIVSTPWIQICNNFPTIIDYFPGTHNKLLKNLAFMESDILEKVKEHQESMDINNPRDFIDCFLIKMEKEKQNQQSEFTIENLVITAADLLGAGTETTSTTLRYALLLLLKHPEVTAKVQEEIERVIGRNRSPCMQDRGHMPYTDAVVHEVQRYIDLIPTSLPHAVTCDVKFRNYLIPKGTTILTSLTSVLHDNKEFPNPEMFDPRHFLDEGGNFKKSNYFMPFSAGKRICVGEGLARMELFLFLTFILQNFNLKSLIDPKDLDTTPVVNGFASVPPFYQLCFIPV

In the case of `O=c1nc(OC[C@H]2COCCO2)cc2n1CCc1cc(C#CC3CC3)ccc1-2`, the CLint scaled at 0.5 h, 1 µM in “in vitro [1]” is 52.7 mL/min/kg; in “in vitro [2]” it was 82.8 mL/min/kg; in the data set “in vitro [22]”, 98.3 mL/min/kg; in “in vitro [25]”, 16 mL/min/kg. In addition, the fraction unbound at 4 h, 5 µM is 0.017 in data set [3], 0.059 in [15], 0.037 in data set [18] and 0.033 in [19]. For the same molecule, the IC50 is 153 nM in data set [4]; 31600 nM in data set [8]; above 50000 nM at Cytochrome P450 3A4 [12]; 1850 nM in data set [17]; 18200 nM at Cytochrome P450 2C19; above 100000 nM on Cytochrome P450 1A2. Moreover, the values for the IC50 (with Neutrophil; on Cytochrome P450 3A4 [24]; in data set [26]) were 111 nM, above 50000 nM and 51 nM, respectively. Moreover, the solubility in “physchem [5]” and in the data set “physchem [14]” was 113 µg/mL (≈ 299 µM) throughout. Moreover, the Papp A→B at 1 h, 10 µM in [6] is 31.2 ×10⁻⁶ cm/s. The intrinsic clearance (CLint scaled) at 1 µM was below 35.3 mL/min/kg in “in vitro [7]”, below 72.8 mL/min/kg in the data set “in vitro [9]”, below 21.3 mL/min/kg in the data set “in vitro [10]” and below 32 mL/min/kg in “in vitro [23]”. For the same molecule, the half-life at 1 µM in the data set “in vitro [11]” was above 2.52 h; in “in vitro [13]” it was above 3.33 h; in the data set “in vitro [16]” it was above 3.13 h; in the data set “in vitro [21]”, above 3.33 h. Moreover, the thermodynamic solubility was 9.49 µg/mL (≈ 25.1 µM) in data set [20] and 17.6 µg/mL (≈ 46.5 µM) in [27].

In the data set “physchem [14]”, `COc1cc2c(cc1OC)-c1cc(OCCOc3ccccc3)nc(=O)n1CC2` returned a solubility of 26 µg/mL (≈ 65.9 µM). Besides, the half-inhibitory concentration (IC50) in data set [28] came out at 2110 nM; in data set [26], 128 nM.

On to `COc1ccc2c(c1)-c1cc(OCc3ccccc3F)nc(=O)n1CC2`, for which, in data set [28], the concentration for half-maximal inhibition (IC50) was above 10000 nM. Moreover, the CLint scaled at 0.5 h, 1 µM in “in vitro [22]” is 1970 mL/min/kg.

In the case of `O=c1nc(OCc2ccccc2F)cc2n1CCc1ccccc1-2`, in data set [28], the 50% inhibitory concentration (IC50) was above 10000 nM.

On to `COc1cc2c(cc1OC)-c1cc(OCc3ncccc3F)nc(=O)n1CC2`, for which, in data set [28], the 50% inhibitory concentration (IC50) is 1090 nM.

With `COc1ccc2c(c1)CCn1c-2cc(OCC2COc3ccccc3O2)nc1=O` (configuration not stated), the CLint scaled at 0.5 h, 1 µM in the data set “in vitro [2]” is 615 mL/min/kg; in “in vitro [22]”, 532 mL/min/kg; in “in vitro [25]”, 76.7 mL/min/kg. The fraction unbound at 4 h, 5 µM in data set [3] was 0.01; in data set [15], 0.002; in [18], 0.004. For the same molecule, the CLint scaled at 1 µM was 375 mL/min/kg in the data set “in vitro [9]” and 90 mL/min/kg in “in vitro [10]”.

Take `COc1ccc2c(c1)CCn1c-2cc(OCC2CCCO2)nc1=O` (configuration not stated): the CLint scaled at 1 µM was 647 mL/min/kg in “in vitro [9]” and 23.3 mL/min/kg in the data set “in vitro [10]”. Moreover, the CLint scaled at 0.5 h, 1 µM was 2150 mL/min/kg in the data set “in vitro [22]” and 33.3 mL/min/kg in the data set “in vitro [25]”.

Consider `COc1ccc2c(c1)CCn1c-2cc(OC[C@H]2COc3ncccc3O2)nc1=O`, for which the figures for the CLint scaled at 0.5 h, 1 µM in the data set “in vitro [2]”, in the data set “in vitro [22]” and in “in vitro [25]” were 152 mL/min/kg, 360 mL/min/kg and 35 mL/min/kg, respectively. Further, the unbound share (fraction unbound) at 4 h, 5 µM in [3] was 0.087; in data set [15], 0.027; in data set [18], 0.021. The values for the CLint scaled at 1 µM in “in vitro [9]” and in “in vitro [10]” were 182 mL/min/kg and 13.3 mL/min/kg, respectively.

Regarding `COc1cc2c(cc1OC)-c1cc(OCCOc3ccccn3)nc(=O)n1CC2`, in “physchem [14]”, the solubility turned out to be 18 µg/mL (≈ 45.5 µM). Moreover, the IC50 in [28] worked out at 586 nM.

The molecule `COc1cc2c(cc1OC)-c1cc(OCc3ccccc3F)nc(=O)n1CC2` yielded a solubility in the data set “physchem [14]” of 26 µg/mL (≈ 68 µM). Besides, the IC50 in [28] came to 372 nM. In the data set “in vitro [22]”, the CLint scaled at 0.5 h, 1 µM was 670 mL/min/kg.

Consider `COc1ccc2c(c1)CCn1c-2cc(OCC2CCCCO2)nc1=O` (configuration not stated), for which the CLint scaled at 1 µM in “in vitro [9]” is 575 mL/min/kg; in “in vitro [10]”, 25 mL/min/kg. The intrinsic metabolic clearance (CLint scaled) at 0.5 h, 1 µM is 463 mL/min/kg in “in vitro [22]” and 21.7 mL/min/kg in “in vitro [25]”.

Take `COc1cc2c(cc1OC)-c1cc(OCCCc3ccccc3)nc(=O)n1CC2`: the solubility in the data set “physchem [14]” worked out at 3 µg/mL (≈ 7.64 µM).
